Data on three compounds can be found in ChEMBL document CHEMBL2401626 (J Med Chem, 2013).

The test system of one data set is SH-SY5Y. Briefly: Antioxidant activity in human SH-SY5Y cells assessed as decrease in t-BuOOH-induced intracellular ROS production at 5 to 20 uM incubated for 24 hrs prior to t-BuOOH challenge measured after 30 mins by DCFHDA-based fluorescence assay. It counts as functional, cell-based. An outline of the steps:
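SH-SY5Y cells (DMEM, 10% FCS, 37 °C, 5% CO2) seeded 1 × 10^4/well and grown 24 h. Compound added for 24 h; Trolox control at 5, 10, 20 μM. Cells are then washed, loaded with 5 μM DCFH-DA in PBS for 30 min, and challenged with 0.1 mM t-BuOOH for 30 min. Fluorescence read at ex 485/em 535 nm. Result is % of control by formula; three independent experiments in sextuplicate.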

A short description of data set [1]: Cytotoxicity against human SH-SY5Y cells assessed as cell viability at 10 uM after 24 hrs by MTT assay. It counts as cell-based. An outline of the steps:
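SH-SY5Y cells seeded 5 × 10^4/well, then exposed to compound for 24 h at 37 °C. MTT (0.5 mg/mL final) added for 4 h; formazan dissolved in DMSO and read at 570 nm. Viability is treated/untreated absorbance × 100, each corrected for zero-day control. Three independent experiments in sextuplicate.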
(In general: Formazan colour is commonly taken as a measure of viable cells.)

In data set [2] the target is T1, Amine oxidase [flavin-containing] B (Homo sapiens, UniProt P27338).
T1 sequence (P27338 whole entry): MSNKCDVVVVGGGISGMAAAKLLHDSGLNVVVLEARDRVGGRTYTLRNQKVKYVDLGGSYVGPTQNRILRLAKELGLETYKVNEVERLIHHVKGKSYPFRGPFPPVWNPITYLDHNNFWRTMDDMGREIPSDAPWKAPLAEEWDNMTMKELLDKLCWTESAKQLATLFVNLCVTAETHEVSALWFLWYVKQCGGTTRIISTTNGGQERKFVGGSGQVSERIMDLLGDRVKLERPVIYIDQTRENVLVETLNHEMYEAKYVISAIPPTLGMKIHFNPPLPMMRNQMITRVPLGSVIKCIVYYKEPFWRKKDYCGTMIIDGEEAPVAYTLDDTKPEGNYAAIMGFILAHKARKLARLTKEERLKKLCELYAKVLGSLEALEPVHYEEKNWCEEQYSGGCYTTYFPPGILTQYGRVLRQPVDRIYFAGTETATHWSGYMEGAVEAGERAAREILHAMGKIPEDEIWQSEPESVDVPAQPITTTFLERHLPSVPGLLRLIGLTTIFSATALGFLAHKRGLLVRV

Data set [3] has as its target T2, Amine oxidase [flavin-containing] A (Homo sapiens, UniProt P21397).
T2 sequence (P21397 whole entry): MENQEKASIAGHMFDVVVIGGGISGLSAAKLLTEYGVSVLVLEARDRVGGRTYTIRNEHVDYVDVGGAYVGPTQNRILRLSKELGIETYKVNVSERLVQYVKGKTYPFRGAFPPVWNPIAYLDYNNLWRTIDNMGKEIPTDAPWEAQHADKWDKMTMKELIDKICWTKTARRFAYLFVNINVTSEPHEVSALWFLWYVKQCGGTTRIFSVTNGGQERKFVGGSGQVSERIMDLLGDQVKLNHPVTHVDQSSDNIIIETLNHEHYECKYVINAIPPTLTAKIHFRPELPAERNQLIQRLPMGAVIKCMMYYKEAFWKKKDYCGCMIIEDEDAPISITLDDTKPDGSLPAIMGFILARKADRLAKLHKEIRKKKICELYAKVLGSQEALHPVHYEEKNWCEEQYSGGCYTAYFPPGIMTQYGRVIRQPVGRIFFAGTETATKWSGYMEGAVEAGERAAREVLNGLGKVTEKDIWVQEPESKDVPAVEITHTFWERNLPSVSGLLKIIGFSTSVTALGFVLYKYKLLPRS
Briefly: Inhibition of human recombinant MAOA using p-tyramine as substrate incubated for 15 mins prior to substrate addition measured after 20 mins by fluorescence plate reader analysis.

The next data set has as its target Cholinesterase (Equus caballus, UniProt P81908). Briefly: Inhibition of equine serum BuChE using butylthiocholine chloride as substrate preincubated for 15 mins followed by substrate addition measured every 1 min by Ellman's method. In general terms: In Ellman's method for cholinesterases, released thiocholine reacts with DTNB.
In a further data set the target is Acetylcholinesterase (Electrophorus electricus, UniProt O42275). Briefly: Inhibition of electric eel AChE using acetylthiocholine chloride as substrate preincubated for 15 mins followed by substrate addition measured every 1 min by Ellman's method. An outline of the steps: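 Ellman method in 0.1 M potassium phosphate buffer, pH 8.0, 1 mL assay containing DTNB and thiocholine substrate (each 50 μL of 0.01 M stock). Enzyme (AChE stock 2.0 units/mL) preincubated with compound 15 min at 37 °C, then substrate added. A412 read at 1 min intervals at 37 °C. Each concentration in triplicate. IC50 from at least three experiments.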

Data set [4] deals with Amyloid-beta precursor protein (Homo sapiens, UniProt P05067).
The next data set concerns Mus musculus. Briefly: Acute toxicity in KM mouse at 677 to 2000 mg/kg, po after 14 days. The data set is classed as organism-based. The arrangement: dose 677-2000 mg/kg, route oral. The note with it: in vivo, 336 h. An outline of the steps: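 Male KM mice (22 days, 18−20 g), fasted overnight with free access to water, n = 5 per group; single oral dose of 0, 677, 1333 or 2000 mg/kg suspended in 0.5% CMC-Na. Watched continuously for 4 h, intermittently for 24 h, then occasionally to day 14 for behaviour and mortality; killed day 14, heart, liver and kidneys examined macroscopically.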

Activity calls are given as the source filed them. The calls are words filed in the database; no cut-off is given here.

As usually defined, the IC50 is the midpoint of a concentration-inhibition curve.

Sequence of Acetylcholinesterase (O42275 whole entry): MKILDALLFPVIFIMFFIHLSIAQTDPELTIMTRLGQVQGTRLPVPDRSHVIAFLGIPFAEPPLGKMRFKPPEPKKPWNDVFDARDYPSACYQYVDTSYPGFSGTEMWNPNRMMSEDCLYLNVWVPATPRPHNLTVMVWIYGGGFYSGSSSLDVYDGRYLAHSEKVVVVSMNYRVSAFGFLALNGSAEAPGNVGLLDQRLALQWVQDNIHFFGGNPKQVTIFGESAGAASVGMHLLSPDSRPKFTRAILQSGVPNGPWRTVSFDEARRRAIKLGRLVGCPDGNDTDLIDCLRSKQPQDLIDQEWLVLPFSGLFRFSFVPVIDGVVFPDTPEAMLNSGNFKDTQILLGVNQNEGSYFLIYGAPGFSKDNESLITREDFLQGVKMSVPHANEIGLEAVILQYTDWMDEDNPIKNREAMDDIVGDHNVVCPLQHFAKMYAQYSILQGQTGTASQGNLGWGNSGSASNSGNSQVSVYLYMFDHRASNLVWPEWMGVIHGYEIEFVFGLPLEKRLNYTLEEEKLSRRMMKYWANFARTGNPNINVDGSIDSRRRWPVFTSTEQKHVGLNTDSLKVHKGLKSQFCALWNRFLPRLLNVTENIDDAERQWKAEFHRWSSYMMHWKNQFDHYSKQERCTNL
Sequence of Amyloid-beta precursor protein (P05067 whole entry): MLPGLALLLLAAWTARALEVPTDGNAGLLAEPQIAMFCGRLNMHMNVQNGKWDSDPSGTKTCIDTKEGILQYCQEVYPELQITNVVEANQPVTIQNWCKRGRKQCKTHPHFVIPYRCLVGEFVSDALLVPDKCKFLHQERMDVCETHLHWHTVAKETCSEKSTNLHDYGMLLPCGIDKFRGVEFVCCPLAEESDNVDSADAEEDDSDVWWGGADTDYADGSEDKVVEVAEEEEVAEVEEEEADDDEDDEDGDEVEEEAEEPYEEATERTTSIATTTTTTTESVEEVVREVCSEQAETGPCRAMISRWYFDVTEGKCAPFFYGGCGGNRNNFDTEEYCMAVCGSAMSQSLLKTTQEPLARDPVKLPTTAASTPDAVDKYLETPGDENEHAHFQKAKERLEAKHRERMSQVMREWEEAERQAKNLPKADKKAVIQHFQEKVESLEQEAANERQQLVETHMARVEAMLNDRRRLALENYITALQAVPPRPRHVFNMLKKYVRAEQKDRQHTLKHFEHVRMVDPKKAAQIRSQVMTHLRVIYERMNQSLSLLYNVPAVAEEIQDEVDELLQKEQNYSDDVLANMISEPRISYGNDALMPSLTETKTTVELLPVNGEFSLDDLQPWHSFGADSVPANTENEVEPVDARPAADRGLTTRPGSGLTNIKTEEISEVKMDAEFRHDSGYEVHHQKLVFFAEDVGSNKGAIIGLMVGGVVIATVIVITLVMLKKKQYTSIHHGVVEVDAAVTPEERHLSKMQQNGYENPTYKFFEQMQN
Sequence of Cholinesterase (P81908 whole entry): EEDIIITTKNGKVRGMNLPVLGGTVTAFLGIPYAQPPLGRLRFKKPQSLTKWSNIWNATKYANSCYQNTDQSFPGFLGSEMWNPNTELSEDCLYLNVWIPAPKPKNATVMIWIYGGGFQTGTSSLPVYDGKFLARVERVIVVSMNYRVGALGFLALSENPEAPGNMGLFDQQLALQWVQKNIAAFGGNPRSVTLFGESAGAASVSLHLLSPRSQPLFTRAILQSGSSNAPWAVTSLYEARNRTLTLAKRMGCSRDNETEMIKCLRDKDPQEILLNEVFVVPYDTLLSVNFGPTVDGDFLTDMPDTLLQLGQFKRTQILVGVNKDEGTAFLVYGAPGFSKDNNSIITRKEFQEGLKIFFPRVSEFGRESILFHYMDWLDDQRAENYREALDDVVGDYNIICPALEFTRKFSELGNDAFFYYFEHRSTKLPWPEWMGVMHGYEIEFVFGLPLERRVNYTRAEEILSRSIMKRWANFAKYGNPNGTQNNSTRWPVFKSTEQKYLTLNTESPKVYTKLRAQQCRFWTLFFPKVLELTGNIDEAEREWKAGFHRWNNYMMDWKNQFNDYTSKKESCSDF

Consider `Cc1c(C)c2c(c(C)c1O)CCC(C)(C(=O)O)O2` (racemic), for which the outcome in the data set with SH-SY5Y was Active.

As to `CN(C)c1ccc(O)c(CNc2ccc(/C=C/c3cc(O)cc(O)c3)cc2)c1`, in data set [1], the Activity entry is listed as “Non-toxic”. Besides, the IC50 turned out to be 14.1 µM in data set [2]; 7.08 µM in data set [3]; 21.2 µM at Cholinesterase; 6.27 µM at Acetylcholinesterase; 6.51 µM in data set [4].

In the case of `COc1cc(/C=C/c2ccc(NCc3cc(N(C)C)ccc3O)cc2)cc(OC)c1`, the Activity entry (in the data set with Mus musculus; in data set [1]) was “Non-toxic” each time. Besides, the half-maximal inhibitory concentration (IC50) was 12.2 µM in data set [2]; 8.19 µM in data set [3]; > 50 µM on Cholinesterase; 36 µM against Acetylcholinesterase; 7.56 µM in data set [4].
